Assay outcomes: PubChem, Broad Institute
Casp6 inh: blocks human caspase-6 cleavage activity | P55212 | purified caspase-6, Z-VEID-R110 cleavage fluorescence | inhibition, % at 12.5 µM | 350,000 compounds, 0.53% hits | AID 686996;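 active means mean inhibition across replicates at least about 35%, with every replicate also reaching that limit, limit read from the data; inconclusive means only one of the two criteria met; inactive means neither criterion met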
Target sequence (P55212 24-179 limits assumed): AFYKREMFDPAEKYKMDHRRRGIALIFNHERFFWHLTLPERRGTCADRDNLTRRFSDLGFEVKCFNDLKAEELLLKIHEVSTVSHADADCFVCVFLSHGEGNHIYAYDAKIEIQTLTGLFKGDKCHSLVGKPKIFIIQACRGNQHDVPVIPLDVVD
Target sequence (P55212 194-293 limits assumed): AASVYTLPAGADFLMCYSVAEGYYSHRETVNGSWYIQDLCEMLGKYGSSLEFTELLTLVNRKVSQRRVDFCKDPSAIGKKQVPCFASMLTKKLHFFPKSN
Wnt bcat act: Wnt/beta-catenin pathway activation; Wnt/beta-catenin reporter cell assay, activator, plate reader; activation, % at 9.35 µM; 300,000 compounds, 1.2% hits; AID 743398; in the data active means activation above about 30%, passing the limit was not always enough; inconclusive means no clear call, values can overlap the other calls
esBAF inh: inhibitors of esBAF chromatin remodeling in mouse ES cells | Bmi1-luciferase knock-in reporter, 24 h; 100% = twice the neutral-well signal | AID 602393 | 350,000 compounds, 2% hits | reporter increase, % at 12.5 µM; in the data active means activation above about 40%; inconclusive means no clear call, values can overlap the other calls;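 further: a rise in the Bmi1 reporter signal indicates esBAF inhibition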
NSD2 inh: NSD2 (human) methyltransferase inhibition | inhibition, % at 12.5 µM | 310,000 compounds, 0.54% hits | NSD2 peptide methylation, AlphaScreen, 120 min | O96028; in the data active means inhibition above about 50%
Xi reactivation: X-chromosome reactivation activator; 360,000 compounds, 0.055% hits; XiGFP mouse fibroblasts, % GFP-positive cells imaging, 3 d; cells co-treated with 5-aza-dC sensitizer; scaled so ellipticine positive control = 100%; activation, % at 7.58 µM;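 active means mean normalized replicate activation at least 10% and every replicate at or above 10%; inconclusive means only one of the two criteria met; inactive means mean below 10% and not all replicates reach 10%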
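Schedule: 3 d treatment, 15 min room-temperature fixation; system: 68-5-11 XiGFP fibroblast line; buffer or medium: DMEM plus 5-aza-dC sensitizer; control set: ellipticine 6 µM positive control; compound: one concentration, pinned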
MITF act: MITF TRPM1 promoter activation in melanoma cells; SK-MEL-5 TRPM1-promoter luciferase, 24 h; % of positive control, neutral wells = 0; activation, % at 12.5 µM; 300,000 compounds, 0.75% hits; AID 588334;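 active means mean activation of at least 80% with every replicate also reaching 80%; inconclusive means mean reaches 80% but some replicate falls short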
A number is an active result; - = inactive; ? = inconclusive; . = not tested or not shown. Shown are actives, neighbours in structure and some others; about 3% of the full set was active somewhere.

SMILES | Casp6 inh | Wnt bcat act | esBAF inh | NSD2 inh | Xi reactivation | MITF act
O=C(Nc1ccc2ccccc2c1)c1ccccc1O | - | - | . | - | - | -
CCOC(=O)c1cnc2cc(-c3ccc(C)cc3)nn2c1C | - | - | 71.3 | - | - | .
Cc1noc(/C=C/c2ccccn2)c1[N+](=O)[O-] | - | - | 48.3 | - | - | .
S=c1[nH]c(-c2ccccc2)cn1/N=C/c1ccncc1 | - | - | - | - | - | -
Cc1cccc(-c2cc(N)n(-c3ccccc3)n2)c1 | - | - | 54 | - | - | 87
Cc1ccc(SC[C@H](c2ccccc2)N2CCN(C)CCC2=O)cc1 | . | - | 51 | . | - | -
O=C1SC(SC(=Nc2ccccc2)Nc2ccccc2)C(=O)N1c1ccccc1 (centres undefined) | - | 48.5 | . | . | - | -
O=C(N[C@@H]1C=C[C@H](CC(=O)N2CCN(c3ccccc3)CC2)O[C@@H]1CO)c1ccncc1 | - | . | - | . | - | .
COC(=O)c1c(-c2ccc(Br)cc2)noc1N | . | - | 56.1 | - | . | .
S=C(NCc1cccs1)Nc1cccc(Cl)c1 | - | - | - | - | . | -
CCOc1ccc(Nc2nc(Cc3nnc(SCC(=O)NCC4CCCO4)n3C)cs2)cc1 (centres undefined) | 37 | - | - | - | . | -
COCC(=O)N1CC(=O)N2[C@H](CO)[C@@H](c3ccc(C#Cc4cccc(OC)c4)cc3)[C@@H]2C1 | - | . | . | . | - | .
O=C1C2C3CCC(C3)C2C(=O)N1c1ccc(OS(=O)(=O)c2ccccc2)cc1 (centres undefined) | - | 34 | . | - | - | -
O=C(/C=C\Nc1ccc2c(c1)OCO2)c1ccc(Cl)s1 | - | - | 52 | - | - | -
Cc1noc(C)c1NC(=O)N(C)C[C@@H]1OCCCC[C@H](C)Oc2ccc(NC(=O)C3CCCCC3)cc2C(=O)N([C@@H](C)CO)C[C@@H]1C | - | . | - | . | - | .
Cc1ccc(-c2csc(N)n2)cc1 | - | - | 43.2 | - | - | -
C=CCSc1nnc(-c2nnc(SCC=C)n2-c2ccccc2)n1-c1ccccc1 | . | - | - | - | . | -
Cc1coc2c1c(C)cc1oc(=O)c(CC(=O)NCCC(=O)O)c(C)c12 | - | - | - | - | - | -
COC(=O)c1ccc(C(=O)NN)cc1 | - | - | - | - | - | .
COc1ccc2c3c([nH]c2c1)[C@H](CO)N(Cc1ccc(F)cc1)CC31CN(Cc2ccccn2)C1 | - | . | . | . | - | .
Clc1ccccc1OCCn1cnc2ccccc21 | . | . | 51.2 | - | . | -
CCC(=O)N1CCC1(C)C(=O)Nc1cccc2cccnc12 (centres undefined) | 78.0 | - | - | - | - | .
CCOc1nc(NCCO)nc(Nc2ccccc2F)n1 | - | - | . | - | - | -
COc1ccccc1NC(=O)N[C@@H]1CC[C@H](CC(=O)N[C@@H](C)c2ccccc2)O[C@H]1CO | - | . | - | . | - | .
Cc1ccc(C)c(NC(=O)c2cc(-c3cc(C)ccc3O)n[nH]2)c1 | - | - | 50 | - | - | 117
SMILES | Casp6 inh | Wnt bcat act | esBAF inh | NSD2 inh | Xi reactivation | MITF act
CCOC(=O)c1sc(NC(=O)Nc2ccccc2)cc1C | - | ? | . | - | - | 105
O=C1C[C@@H](c2ccccc2)C(=O)N[C@H](c2ccc3c(c2)OCO3)C/C=C\C[C@@H](c2ccc(F)cc2)N1 | . | . | . | . | - | .
CC(=O)c1cccc(Nc2nc(-c3ccccc3)nc3ccccc23)c1 | - | - | - | - | - | -
CCCNC(=O)N1[C@@H](CO)[C@@H](c2ccccc2)C12CN(C(=O)CC1CC1)C2 | - | . | . | . | - | .
CS(=O)(=O)Nc1cccc(-c2cnc3ccccc3n2)c1 | - | - | - | - | - | 98
CN(C)c1ccc(NC(=O)Nc2ccc3snnc3c2)cc1 | . | . | 68.7 | - | . | -
Nc1nc(-c2ccc(C(=O)O)cc2)cs1 | - | - | - | - | - | -
CCCNC(=O)N1CC(=O)N2[C@H](C1)[C@@H](c1ccc(-c3cccc(C)c3)cc1)[C@@H]2CO | - | . | . | . | - | .
O=C(C[C@H]1C[C@@H]2c3cc(NC(=O)c4cccnc4)ccc3O[C@@H]2[C@@H](CO)O1)NCCN1CCCCC1 | - | . | - | . | - | .
O=C(NC(=S)Nc1ccccc1)C1CCCCC1 | - | - | 41 | - | - | -
COc1ccc(-c2noc(-c3ccccc3-c3ccccc3)n2)cc1 | . | - | - | - | . | .
CCc1ccc(C(=O)O)cc1 | - | - | - | - | - | -
C[C@@H]1CN([C@@H](C)CO)C(=O)c2cccc(NC(=O)C3CCCCC3)c2O[C@H]1CN(C)S(=O)(=O)c1ccc(F)cc1 | - | . | - | . | - | .
COc1ccc2c(c1)CCc1c(C(=O)N3CCCCCC3)noc1-2 | . | . | 44 | - | . | 121
CN1C(=O)c2cc(NC(=O)C3CC3)ccc2OC[C@@H]2O[C@@H](CC(=O)NCc3cccc(F)c3)CC[C@@H]21 | . | . | - | . | - | .
COc1cc(NC(=O)c2cc3sccc3n2C)cc(OC)c1 | . | ? | 42 | - | . | -
CC(C)NC(=O)Nc1cccc2c1O[C@H](CN(C)C(=O)NC(C)C)[C@H](C)CN(C)C2=O | . | . | . | . | - | .
COc1cccc(NC(=O)c2cc3ccccc3cc2OC)c1 | - | 48.6 | 49.8 | - | - | .
CNC[C@H]1OCCCC[C@@H](C)Oc2ccc(NC(=O)Nc3ccc4c(c3)OCO4)cc2C(=O)N([C@H](C)CO)C[C@@H]1C | - | . | - | . | - | .
C[C@@H]1CCCCO[C@@H](CN(C)S(=O)(=O)c2cccs2)[C@@H](C)CN([C@H](C)CO)C(=O)c2cc(NC(=O)NC3CCCCC3)ccc2O1 | . | . | - | . | - | .
COCC(=O)Nc1ccc2c(c1)C(=O)N(C)C[C@@H](OC)[C@H](C)CN(Cc1ccccc1C(=O)O)[C@H](C)CO2 | - | . | - | . | - | .
Cc1[nH]c2ccccc2c1/C=N/Nc1ccc([N+](=O)[O-])cc1 | - | - | . | - | 75 | -
COCCNC(=O)C[C@@H]1C[C@H]2c3cc(NC(=O)c4cccnc4)ccc3O[C@H]2[C@H](CO)O1 | - | . | - | . | - | .
CN(C)c1nc(N)nc(-c2nc3ccccc3s2)n1 | - | 31 | . | - | . | -
Fc1cccc(Cl)c1CN1CCN(c2nc3ccccc3s2)CC1 | - | - | 70 | - | - | -
SMILES | Casp6 inh | Wnt bcat act | esBAF inh | NSD2 inh | Xi reactivation | MITF act
COCC(=O)N1C[C@@H](C)[C@@H](OC)CN(C)C(=O)c2cc(NC(=O)C3CCC3)ccc2OC[C@H]1C | - | . | - | . | - | .
O=C(Nc1cccc(C(F)(F)F)c1)c1cccc(NS(=O)(=O)c2ccc(O)c(C(=O)O)c2)c1 | 38.8 | - | - | - | - | .
Cc1cnc(NC(=O)c2ccc3ncsc3c2)s1 | - | 48.4 | . | - | - | -
O=[N+]([O-])c1cccc(-c2cn3ccccc3n2)c1 | - | 67 | - | - | - | -
N#C/C(=C\c1cccs1)C(=O)Nc1ccccn1 | - | 74 | . | . | - | 89
CC(C)c1cn(CC[C@H]2CC[C@@H](NS(=O)(=O)c3ccc(Cl)cc3)[C@@H](CO)O2)nn1 | - | . | - | . | - | .
CCCCCCCNC(=O)C1(CC2CC(c3ccccc3)=NO2)CCN(C(=O)OC(C)(C)C)CC1 (centres undefined) | - | - | 62 | . | - | -
CO[C@H]1CN(C)C(=O)c2cc(NC(=O)Nc3ccc(Cl)c(Cl)c3)ccc2OC[C@H](C)NC[C@H]1C | . | . | - | . | - | .
N#C[C@H]1[C@H](c2ccc(C#CC3CCCCC3)cc2)[C@H](CO)N1C(=O)Cc1ccccn1 | - | . | - | . | - | .
